Test results reported in ChEMBL document CHEMBL4602716, “Development of Selective Histone Deacetylase 6 (HDAC6) Degraders Recruiting Von Hippel-Lindau (VHL) E3 Ubiquitin Ligase” (ACS Med Chem Lett, 2020).
The source made the active and inactive calls. The calls are words filed in the database; no cut-off is given here.

Legend:
Format in all cases: cell-based
[1] = target: T1, von Hippel-Lindau disease tumor suppressor/Protein deacetylase HDAC6 (Homo sapiens, UniProt Q9UBN7+P40337); experiment: Protac activity at VHL/HDAC6 in human MM1S cells assessed as HDAC6 degradation at 100 nM measured after 6 hrs by ELISA
Summary of the method: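 Linker-length screen. MM1S cells were treated with degraders at 100 nM for 6 h, and HDAC6 protein level was quantified by in-cell ELISA.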
Target sequence in this assay (P40337 whole entry, looked up): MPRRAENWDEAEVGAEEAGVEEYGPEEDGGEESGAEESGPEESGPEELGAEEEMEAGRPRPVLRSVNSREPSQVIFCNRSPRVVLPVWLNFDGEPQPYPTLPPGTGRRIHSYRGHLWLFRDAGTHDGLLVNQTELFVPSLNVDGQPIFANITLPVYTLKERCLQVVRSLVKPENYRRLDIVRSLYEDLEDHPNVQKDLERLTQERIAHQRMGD
Target sequence in this assay (Q9UBN7 whole entry, looked up): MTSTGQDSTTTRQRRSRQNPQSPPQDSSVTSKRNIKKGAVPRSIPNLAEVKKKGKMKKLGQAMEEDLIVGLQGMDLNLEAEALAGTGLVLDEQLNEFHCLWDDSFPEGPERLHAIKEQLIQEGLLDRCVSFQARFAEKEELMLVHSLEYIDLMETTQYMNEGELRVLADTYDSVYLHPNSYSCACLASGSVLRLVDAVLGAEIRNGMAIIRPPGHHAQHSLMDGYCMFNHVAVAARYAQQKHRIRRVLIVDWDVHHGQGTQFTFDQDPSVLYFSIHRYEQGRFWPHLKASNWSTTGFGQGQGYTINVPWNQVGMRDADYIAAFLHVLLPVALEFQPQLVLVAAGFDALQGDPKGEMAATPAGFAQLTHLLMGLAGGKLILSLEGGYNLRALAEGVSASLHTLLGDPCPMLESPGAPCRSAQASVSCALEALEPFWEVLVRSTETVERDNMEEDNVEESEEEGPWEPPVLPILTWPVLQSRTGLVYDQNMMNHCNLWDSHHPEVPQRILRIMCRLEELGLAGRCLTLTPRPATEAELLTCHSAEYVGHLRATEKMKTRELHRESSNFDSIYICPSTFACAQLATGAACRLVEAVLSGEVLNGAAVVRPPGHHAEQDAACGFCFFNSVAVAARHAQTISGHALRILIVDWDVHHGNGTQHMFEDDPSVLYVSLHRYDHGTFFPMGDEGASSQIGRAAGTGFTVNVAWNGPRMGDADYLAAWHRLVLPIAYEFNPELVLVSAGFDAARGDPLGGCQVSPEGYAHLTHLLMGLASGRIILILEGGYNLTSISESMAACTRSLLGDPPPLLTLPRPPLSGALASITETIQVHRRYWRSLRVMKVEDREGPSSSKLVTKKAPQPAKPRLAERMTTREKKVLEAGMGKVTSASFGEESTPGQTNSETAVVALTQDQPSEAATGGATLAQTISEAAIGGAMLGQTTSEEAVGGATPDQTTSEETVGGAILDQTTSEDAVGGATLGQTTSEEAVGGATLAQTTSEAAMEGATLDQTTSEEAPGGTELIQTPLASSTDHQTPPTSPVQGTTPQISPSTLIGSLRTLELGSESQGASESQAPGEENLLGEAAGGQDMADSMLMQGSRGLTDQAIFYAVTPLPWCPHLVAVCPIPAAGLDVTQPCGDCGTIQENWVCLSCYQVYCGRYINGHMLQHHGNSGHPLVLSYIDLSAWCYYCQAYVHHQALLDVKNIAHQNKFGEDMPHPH

[2] = target: T1, von Hippel-Lindau disease tumor suppressor/Protein deacetylase HDAC6; experiment: Protac activity at VHL/HDAC6 in human A549 cells assessed as induction of HDAC degradation by Western blot analysis
Target sequence in this assay (P40337 whole entry, looked up): as the sequence (P40337 whole entry, looked up) above
Target sequence in this assay (Q9UBN7 whole entry, looked up): as the sequence (Q9UBN7 whole entry, looked up) above

[3] = target: T1, von Hippel-Lindau disease tumor suppressor/Protein deacetylase HDAC6; experiment: Protac activity at VHL/HDAC6 in human MM1S cells measured after 6 hrs by ELISA
Summary of the method: (§1)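 MM1S multiple myeloma cells exposed to degraders for 6 h. HDAC6 protein level was read by in-cell ELISA; dose-response ran from 1 nM to 3 μM. DC50 and Dmax were derived from the dose-response curve.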

[4] = target: von Hippel-Lindau disease tumor suppressor/Histone deacetylase 1 (Homo sapiens) (UniProt Q13547+P40337); experiment: Protac activity at VHL/HDAC1 in human MM1S cells assessed as HDAC1 degradation at 100 nM after 4 hrs by Western blot analysis
[5] = target: T1, von Hippel-Lindau disease tumor suppressor/Protein deacetylase HDAC6; experiment: Protac activity at VHL/HDAC6 in human MM1S cells assessed as HDAC6 degradation at 100 nM pretreated for 1 hr in presence of proteasome inhibitor MG132 by Western blot analysis
Summary of the method: (§2)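 MM1S cells were pretreated for 1 h with a pathway inhibitor or competing ligand, then given degrader at 100 nM. HDAC6 was read by Western blot. Pretreatment levels: MG132 1 μM, bortezomib 1 μM, MLN4924 5 μM, Next-A 5 μM; VHL-1 was titrated.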
Target sequence in this assay (P40337 whole entry, looked up): as the sequence (P40337 whole entry, looked up) above
Target sequence in this assay (Q9UBN7 whole entry, looked up): as the sequence (Q9UBN7 whole entry, looked up) above

[6] = target: von Hippel-Lindau disease tumor suppressor/Histone deacetylase 2 (Homo sapiens) (UniProt Q92769+P40337); experiment: Protac activity at VHL/HDAC2 in human MM1S cells assessed as HDAC2 degradation at 100 nM after 4 hrs by Western blot analysis
[7] = target: T1, von Hippel-Lindau disease tumor suppressor/Protein deacetylase HDAC6; experiment: Protac activity at VHL/HDAC6 in human MM1S cells assessed as HDAC6 degradation at 100 nM pretreated for 1 hr in presence of HDAC6 inhibitor Next-A by Western blot analysis; summary of the method: as §2
Target sequence in this assay (P40337 whole entry, looked up): as the sequence (P40337 whole entry, looked up) above
Target sequence in this assay (Q9UBN7 whole entry, looked up): as the sequence (Q9UBN7 whole entry, looked up) above

[8] = target: T2, von Hippel-Lindau disease tumor suppressor/Protein deacetylase HDAC6 (Mus musculus, UniProt Q9Z2V5+P40338); experiment: Protac activity at VHL/HDAC6 in mouse 4935 cells assessed as HDAC6 degradation after 6 hrs by ELISA
[9] = target: T1, von Hippel-Lindau disease tumor suppressor/Protein deacetylase HDAC6; experiment: Protac activity at VHL/HDAC6 in human MM1S cells assessed as compound-VHL complex formation at 3 uM after 6 hrs
Target sequence in this assay (P40337 whole entry, looked up): as the sequence (P40337 whole entry, looked up) above
Target sequence in this assay (Q9UBN7 whole entry, looked up): as the sequence (Q9UBN7 whole entry, looked up) above

[10] = target: T1, von Hippel-Lindau disease tumor suppressor/Protein deacetylase HDAC6; experiment: Protac activity at VHL/HDAC6 in human MM1S cells assessed as HDAC6 degradation at 100 nM pretreated for 1 hr in presence of proteasome inhibitor Bortezomib by Western blot analysis; summary of the method: as §2
Target sequence in this assay (P40337 whole entry, looked up): as the sequence (P40337 whole entry, looked up) above
Target sequence in this assay (Q9UBN7 whole entry, looked up): as the sequence (Q9UBN7 whole entry, looked up) above

[11] = target: T1, von Hippel-Lindau disease tumor suppressor/Protein deacetylase HDAC6; experiment: Protac activity at VHL/HDAC6 in human MM1S cells measured after 6 hrs by ELISA relative to control; summary of the method: as §1
[12] = target: T1, von Hippel-Lindau disease tumor suppressor/Protein deacetylase HDAC6; experiment: Protac activity at VHL/HDAC6 in human MM1S cells assessed as increase in tubulin acetylation at 100 nM measured after 6 hrs by Western blot analysis
Summary of the method: (§3)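 MM1S cells were treated with degraders at 100 nM for 6 h. Lysates were analysed by Western blot for HDAC6 and acetylated tubulin.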

[13] = target: T1, von Hippel-Lindau disease tumor suppressor/Protein deacetylase HDAC6; experiment: Protac activity at VHL/HDAC6 in human MM1S cells assessed as HDAC6 degradation at 100 nM measured after 4 hrs by Western blot analysis
Summary of the method: (§4)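 Dose-response in MM1S cells treated with degrader from 1 nM to 30 μM for 4 h. Lysates were immunoblotted for HDAC6 and acetylated tubulin.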

[14] = target: T3, von Hippel-Lindau disease tumor suppressor/Protein deacetylase HDAC6 (Mus musculus) (UniProt Q9Z2V5+P40338); experiment: Protac activity at VHL/HDAC6 in mouse 4935 cells assessed as tubulin acetylation at 10 nM to 10 uM after 6 hrs by Western blot analysis
Summary of the method: (§5)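 Mouse 4935 cells were treated with degraders for 6 h, then analysed by Western blot for HDAC6 and acetylated tubulin.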

[15] = target: T1, von Hippel-Lindau disease tumor suppressor/Protein deacetylase HDAC6; experiment: Protac activity at VHL/HDAC6 in human MCF7 cells assessed as induction of HDAC degradation by Western blot analysis
[16] = target: von Hippel-Lindau disease tumor suppressor/Zinc finger protein Aiolos (Homo sapiens) (UniProt P40337+Q9UKT9); experiment: Protac activity at VHL/IKZF3 in human MM1S cells assessed as IKZF3 degradation at 100 nM after 4 hrs by Western blot analysis
[17] = target: von Hippel-Lindau disease tumor suppressor/Histone deacetylase 4 (Homo sapiens) (UniProt P56524+P40337); experiment: Protac activity at VHL/HDAC4 in human MM1S cells assessed as HDAC4 degradation at 100 nM after 4 hrs by Western blot analysis
[18] = target: von Hippel-Lindau disease tumor suppressor/DNA-binding protein Ikaros (Homo sapiens) (UniProt P40337+Q13422); experiment: Protac activity at VHL/IKZF1 in human MM1S cells assessed as IKZF1 degradation at 100 nM after 4 hrs by Western blot analysis
[19] = target: T1, von Hippel-Lindau disease tumor suppressor/Protein deacetylase HDAC6; experiment: Protac activity at VHL/HDAC6 in human MM1S cells assessed as compound-HDAC6 complex formation at 3 uM after 6 hrs
[20] = target: von Hippel-Lindau disease tumor suppressor/Histone deacetylase 5 (Homo sapiens) (UniProt Q9UQL6+P40337); experiment: Protac activity at VHL/HDAC5 in human MM1S cells assessed as HDAC5 degradation at 100 nM after 4 hrs by Western blot analysis
[21] = target: T1, von Hippel-Lindau disease tumor suppressor/Protein deacetylase HDAC6; experiment: Protac activity at VHL/HDAC6 in human MM1S cells assessed as HDAC6 degradation at 100 nM measured after 6 hrs by Western blot analysis; summary of the method: as §3
[22] = target: T3, von Hippel-Lindau disease tumor suppressor/Protein deacetylase HDAC6 (Mus musculus); experiment: Protac activity at VHL/HDAC6 in mouse 4935 cells assessed as HDAC6 degradation at 10 nM to 10 uM after 6 hrs by Western blot analysis; summary of the method: as §5
[23] = target: T1, von Hippel-Lindau disease tumor suppressor/Protein deacetylase HDAC6; experiment: Protac activity at VHL/HDAC6 in human MM1S cells assessed as HDAC6 degradation at 10 nM measured after 4 hrs by Western blot analysis; summary of the method: as §4
[24] = target: T1, von Hippel-Lindau disease tumor suppressor/Protein deacetylase HDAC6; experiment: Protac activity at VHL/HDAC6 in human MM1S cells assessed as HDAC6 degradation at 100 nM pretreated for 1 hr in presence of 5 uM VHL-1 by Western blot analysis; summary of the method: as §2
[25] = target: T1, von Hippel-Lindau disease tumor suppressor/Protein deacetylase HDAC6; experiment: Protac activity at VHL/HDAC6 in human MM1S cells assessed as induction of tubulin acetylation at 1 uM after 4 hrs by Western blot analysis; summary of the method: as §4
[26] = target: T1, von Hippel-Lindau disease tumor suppressor/Protein deacetylase HDAC6; experiment: Protac activity at VHL/HDAC6 in human MM1S cells assessed as increase in tubulin acetylation at 300 nM after 4 hrs by Western blot analysis; summary of the method: as §4
[27] = target: T1, von Hippel-Lindau disease tumor suppressor/Protein deacetylase HDAC6; experiment: Protac activity at VHL/HDAC6 in human HEK293T cells assessed as induction of HDAC degradation by Western blot analysis; conditions: HEK-293T
[28] = target: T1, von Hippel-Lindau disease tumor suppressor/Protein deacetylase HDAC6; experiment: Protac activity at VHL/HDAC6 in human MM1S cells assessed as reduction in protein level at 100 nM after 30 mins by Western blot analysis
[29] = target: T1, von Hippel-Lindau disease tumor suppressor/Protein deacetylase HDAC6; experiment: Protac activity at VHL/HDAC6 in human MM1S cells assessed as tubulin acetylation at 100 nM to 1 microM after 6 hrs by Western blot analysis
[30] = target: T3, von Hippel-Lindau disease tumor suppressor/Protein deacetylase HDAC6 (Mus musculus); experiment: Protac activity at VHL/HDAC6 in mouse 4935 cells assessed as HDAC6 degradation after 6 hrs by ELISA relative to control
[31] = target: T1, von Hippel-Lindau disease tumor suppressor/Protein deacetylase HDAC6; experiment: Protac activity at VHL/HDAC6 in human U87MG cells assessed as induction of HDAC degradation by Western blot analysis; conditions: U-87MG ATCC
[32] = target: T2, von Hippel-Lindau disease tumor suppressor/Protein deacetylase HDAC6; experiment: Protac activity at VHL/HDAC6 in mouse 4935 cells assessed as HDAC6 degradation after 6 hrs by Western blot analysis; summary of the method: as §5
[33] = target: T1, von Hippel-Lindau disease tumor suppressor/Protein deacetylase HDAC6; experiment: Protac activity at VHL/HDAC6 in human MM1S cells assessed as induction of tubulin acetylation after 4 hrs by Western blot analysis; summary of the method: as §4
[34] = target: von Hippel-Lindau disease tumor suppressor/Histone deacetylase 3 (Homo sapiens) (UniProt O15379+P40337); experiment: Protac activity at VHL/HDAC3 in human MM1S cells assessed as HDAC3 degradation at 100 nM after 4 hrs by Western blot analysis
[35] = target: von Hippel-Lindau disease tumor suppressor/Histone deacetylase 7 (Homo sapiens) (UniProt Q8WUI4+P40337); experiment: Protac activity at VHL/HDAC7 in human MM1S cells assessed as HDAC7 degradation at 100 nM after 4 hrs by Western blot analysis
[36] = target: T1, von Hippel-Lindau disease tumor suppressor/Protein deacetylase HDAC6; experiment: Protac activity at VHL/HDAC6 in human MM1S cells assessed as reduction in protein level at 100 nM after 4 hrs by Western blot analysis

T3 sequence (P40338 whole entry, looked up): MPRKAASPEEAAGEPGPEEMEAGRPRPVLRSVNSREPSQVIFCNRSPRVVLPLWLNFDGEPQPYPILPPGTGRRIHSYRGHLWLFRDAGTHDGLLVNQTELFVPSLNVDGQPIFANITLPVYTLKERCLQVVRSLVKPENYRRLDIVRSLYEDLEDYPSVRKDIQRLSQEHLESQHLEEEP
T3 sequence (Q9Z2V5 whole entry, looked up): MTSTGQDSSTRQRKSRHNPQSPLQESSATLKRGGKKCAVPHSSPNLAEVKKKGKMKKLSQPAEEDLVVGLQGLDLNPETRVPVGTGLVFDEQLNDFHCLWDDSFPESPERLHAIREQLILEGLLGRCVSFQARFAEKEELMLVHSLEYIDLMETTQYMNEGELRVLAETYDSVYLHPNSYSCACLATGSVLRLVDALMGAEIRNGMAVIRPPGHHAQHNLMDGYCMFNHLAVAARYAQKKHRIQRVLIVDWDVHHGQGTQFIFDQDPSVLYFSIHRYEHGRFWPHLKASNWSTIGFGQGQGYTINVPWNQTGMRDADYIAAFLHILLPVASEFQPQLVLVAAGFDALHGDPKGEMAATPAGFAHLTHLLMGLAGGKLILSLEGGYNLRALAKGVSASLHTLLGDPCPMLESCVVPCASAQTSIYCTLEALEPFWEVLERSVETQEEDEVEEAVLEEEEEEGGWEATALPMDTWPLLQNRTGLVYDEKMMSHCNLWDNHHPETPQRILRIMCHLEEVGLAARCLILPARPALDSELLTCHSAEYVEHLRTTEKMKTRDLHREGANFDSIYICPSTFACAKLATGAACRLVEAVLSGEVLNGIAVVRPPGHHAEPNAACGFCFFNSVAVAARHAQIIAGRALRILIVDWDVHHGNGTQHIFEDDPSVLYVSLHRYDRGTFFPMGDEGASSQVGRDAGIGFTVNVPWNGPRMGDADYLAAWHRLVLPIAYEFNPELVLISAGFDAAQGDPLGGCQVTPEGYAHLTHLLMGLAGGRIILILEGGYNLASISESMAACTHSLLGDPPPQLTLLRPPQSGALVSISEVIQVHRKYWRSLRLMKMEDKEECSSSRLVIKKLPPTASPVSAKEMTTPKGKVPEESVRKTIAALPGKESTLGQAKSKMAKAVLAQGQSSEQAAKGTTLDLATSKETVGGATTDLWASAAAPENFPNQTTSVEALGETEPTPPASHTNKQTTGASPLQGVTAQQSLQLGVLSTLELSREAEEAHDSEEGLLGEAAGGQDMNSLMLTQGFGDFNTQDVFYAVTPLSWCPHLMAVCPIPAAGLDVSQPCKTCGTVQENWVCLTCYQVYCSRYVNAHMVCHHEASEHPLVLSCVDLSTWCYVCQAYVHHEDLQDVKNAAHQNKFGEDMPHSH
T2 sequence (Q9Z2V5 whole entry): as the sequence (Q9Z2V5 whole entry, looked up) above
T2 sequence (P40338 whole entry): as the sequence (P40338 whole entry, looked up) above

Activity [1]: Active
Activity [2]: Dose-dependent effect
DC50 [3]: 7.1 nM
Activity [4]: inactive
Activity [5]: inactive
Activity [6]: inactive
Activity [7]: inactive
DC50 [8]: 4.3 nM
Activity [9]: Active
Activity [10]: inactive
Emax [11]: 90%
Activity [12]: Active
Activity [13]: Active
Activity [14]: Active
Activity [15]: Dose-dependent effect
Activity [16]: inactive
Activity [17]: inactive
Activity [18]: inactive
Activity [19]: Active
Activity [20]: inactive
Activity [21]: Active
Activity [22]: Active
Activity [23]: Active
Activity [24]: inactive
Activity [25]: Active
Activity [26]: Active
Activity [27]: Dose-dependent effect
Activity [28]: Active
Activity [29]: Active
Emax [30]: 57%
Activity [31]: Dose-dependent effect
DC50 [32]: 12 nM
Activity [33]: Dose-dependent effect
Activity [34]: inactive
Activity [35]: inactive
Activity [36]: Active
SMILES: CCCCN(Cc1ccc(C(=O)NO)cc1)C(=O)Nc1ccc(OCCCCCCCCCCCn2cc(CCCCC(=O)N[C@H](C(=O)N3C[C@H](O)C[C@H]3C(=O)NCc3ccc(-c4scnc4C)cc3)C(C)(C)C)nn2)cc1
